The values that follow come from paper PMC11068522 (International Journal for Parasitology: Drugs and Drug …, 2024).

SMILES strings stand for the structures. Read-outs that look alike come from different tables or passages of the source.

The subject of data set [1] is intraerythrocytic stage P. falciparum (strain 3D7). The data set is described as follows: In vitro antiplasmodial SYBR Green I-based fluorescence assay, 96 h, strain 3D7. The format is cell-based, Plasmodium falciparum. The settings on record: for inhibition: 3D7, read-out: inhibition of parasite proliferation at the single (highest) concentration tested; for IC50: 96 h. In short, it runs like this: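 Synchronous ring-stage parasites in O+ erythrocytes, 0.5% parasitemia and 1% hematocrit, in RPMI 1640 with HEPES, Glutamax, 11 mM glucose, 200 μM hypoxanthine, gentamicin and 0.6% Albumax II. […] Frozen at −80 °C, then SYBR Safe lysis (20 mM Tris pH 7.5, EDTA, saponin, Triton X-100). Fluorescence as % of untreated control; IC50 from four-parameter fit, mean ± SEM, n = 3.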

Data set [2] can be described thus: Solubility in DMSO. The format is physicochemical. The settings on record: other compounds dissolved to 200 mM; these dissolved to between 10 and 100 mM.
Data set [3] has as its system β-hematin formation. Kind of data set: Detergent mediated β-hematin assay. The format is biochemical. The following applies: cell-free detergent mediated assay; Fig. S4.
Data set [4] deals with [Na^+]cyt of isolated trophozoite-stage 3D7 parasites (PfATP4). The data set is described as follows: Cytosolic Na+ measurements. The format is cell-based, Plasmodium falciparum. The following applies: isolated 3D7 trophozoites; 13i 1 μM and 10 μM, cipargamin 50 nM; final 85–90 min. The method in brief: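 Saponin-freed trophozoite-stage 3D7 parasites loaded with SBFI, in 96-well plates at 37 °C in saline (125 mM NaCl, 5 mM KCl, 1 mM MgCl2, 20 mM glucose, 25 mM HEPES, pH 7.1). Controls: DMSO solvent (0.1–0.2% v/v) and a PfATP4-inhibitor positive control. Final [Na+]cyt averaged over 85–90 min of exposure. Three independent experiments on separate days, mean + SEM, Dunnett's test versus DMSO.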

The mark [5] stands for this setting: Plasmodium falciparum, 3D7, 96 h, read-out: IC50 (P. falciparum proliferation), strain 3D7.

As for `COc1cc(C)ccc1NC(=S)c1nccc2ccccc12` [Compound 13a], in data set [1] (Plasmodium falciparum), the inhibition is less than 50%. The “inhibition of proliferation of P. falciparum” value in data set [1] (at concentrations up to 200 μM, strain 3D7) was no more than 50%. On to `COc1cc(C)ccc1NC(=O)c1nccc2ccccc12` [Compound 12a], for which, in data set [2], the “solubility in DMSO” value was “lower solubility”. In addition, the IC50 in data set [1] (setting [5]) stood at 69 µM. With `COc1cc(C)ccc1NC(=S)c1cnc2ccccc2c1` [Compound 13c], the “solubility in DMSO” value in data set [2] is listed as “lower solubility”. For the same compound, in data set [1] (setting [5]), the IC50 stood at 61 µM. The inhibition in data set [1] (Plasmodium falciparum) is greater than 50%. On to `COc1cc(C)ccc1NC(=S)c1ccc2ccccc2c1` [Compound 13b], for which the IC50 in data set [1] (setting [5]) is 23 µM. Also, the inhibition in data set [1] (Plasmodium falciparum) was greater than 50%. The “effect on β-hematin formation” value in data set [3] is recorded as “none”. Take `CCN(CC)CCCC(C)Nc1ccnc2cc(Cl)ccc12` (stereo not shown) [chloroquine, Chloroquine, reference compound]: in data set [3], the “effect on β-hematin formation” value was “inhibited”.

For `S=C(Nc1ccccc1)c1cccnc1` [Compound 13h], the inhibition in data set [1] (Plasmodium falciparum) was less than 50%.

Regarding `COc1cc(C)ccc1NC(=O)c1cnc2ccccc2c1` [Compound 12c], the IC50 in data set [1] (setting [5]) was 62 µM. Take `C[C@H]1Cc2c([nH]c3cc(Cl)c(F)cc23)[C@@]2(N1)C(=O)Nc1ccc(Cl)cc12` [cipargamin]: in data set [4], the “effect on [Na^+]cyt” value is given as “significant increase”. For the compound `S=C(Nc1ccccc1)c1nccc2ccccc12` [Compound 13d], in data set [1] (Plasmodium falciparum), the inhibition is less than 50%. On to `COc1cc(C)ccc1NC(=O)c1ccc2ccccc2c1` [Compound 12b], for which the IC50 in data set [1] (setting [5]) was 38 µM. The “effect on β-hematin formation” value in data set [3] is recorded as “none”.

Consider `COc1cc(C)ccc1NC(=O)c1nccc2ccccc12.Cl` [Compound 12j], for which the “reduction of antiplasmodial activity relative to 12a” value in data set [1] (compared with isoquinoline carboxamide 12a, strain 3D7) is given as “about 2 fold”. The IC50 in data set [1] (read-out: IC50 (P. falciparum proliferation), strain 3D7) turned out to be 136 µM.
